In ChEMBL document CHEMBL2311350, “Discovery of a novel phenylethyl benzamide glucokinase activator for the treatment of type 2 diabetes mellitus” (Bioorg Med Chem Lett, 2013):

Assays:
Hexokinase-4 [1] = target: T1, Hexokinase-4 (Homo sapiens, UniProt P35557); experiment: Induction of human pancreatic glucokinase activity at 5 mM glucose concentration
T1 sequence (P35557 whole entry): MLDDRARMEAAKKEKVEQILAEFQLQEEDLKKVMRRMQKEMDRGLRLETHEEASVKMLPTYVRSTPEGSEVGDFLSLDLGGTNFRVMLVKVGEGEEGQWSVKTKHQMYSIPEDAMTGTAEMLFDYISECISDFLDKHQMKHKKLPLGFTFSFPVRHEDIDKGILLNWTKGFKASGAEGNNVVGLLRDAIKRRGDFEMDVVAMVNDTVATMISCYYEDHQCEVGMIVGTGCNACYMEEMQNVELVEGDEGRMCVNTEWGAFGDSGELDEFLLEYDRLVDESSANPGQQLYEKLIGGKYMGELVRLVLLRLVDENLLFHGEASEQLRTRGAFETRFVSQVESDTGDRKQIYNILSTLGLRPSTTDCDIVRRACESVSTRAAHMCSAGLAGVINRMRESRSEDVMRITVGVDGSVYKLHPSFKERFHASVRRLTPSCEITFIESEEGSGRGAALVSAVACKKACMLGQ
In short: (§1)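 Enzymatic assay with purified recombinant human pancreatic or liver glucokinase, read as fold increase in activity at 5.0 mM glucose. EC50 is the mean of at least duplicate runs. For the pancreatic enzyme, glucose S0.5 and Vmax were also determined.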

[2] = Elimination half life in mouse; type: ADME, organism-based; conditions: in vivo, read-out: beta t1/2 (converted)
In short: (§2)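 Pharmacokinetics in mice and dogs after a single intravenous dose and a single oral dose. Clearance, volume of distribution, elimination half-life and oral bioavailability (F) were derived.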

[3] = Bioavailability in dog; type: ADME, organism-based, Canis lupus familiaris; conditions: in vivo; in short: as §2
[4] = Metabolic stability in mouse liver microsomes assessed as compound remaining after 60 mins; type: ADME, Microsome; conditions: read-out: Stability
In short: (§3)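 Compound incubated for 1 h with mouse, dog or human liver microsomes. Percent of parent compound remaining was measured.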

Cytochrome P450 2C9 = Cytochrome P450 2C9 (Homo sapiens, UniProt P11712); experiment: Inhibition of CYP2C9 (unknown origin) at 25 to 50 uM; type: ADME
[5] = Clearance in dog; type: ADME, organism-based, Canis lupus familiaris; conditions: in vivo; in short: as §2
Mus musculus [6] = species on record: Mus musculus; experiment: Toxicity in ob/ob mouse assessed as effect on serum lipid level; type: organism-based; conditions: in vivo
In short: (§4)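 ob/ob mice dosed orally and repeatedly in a subchronic study. Blood glucose, serum lipids and body weight were monitored.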

Cytochrome P450 1A2 = target: T2, Cytochrome P450 1A2 (Homo sapiens, UniProt P05177); experiment: Inhibition of CYP1A2 (unknown origin) at 25 to 50 uM; type: ADME
T2 sequence (P05177 whole entry): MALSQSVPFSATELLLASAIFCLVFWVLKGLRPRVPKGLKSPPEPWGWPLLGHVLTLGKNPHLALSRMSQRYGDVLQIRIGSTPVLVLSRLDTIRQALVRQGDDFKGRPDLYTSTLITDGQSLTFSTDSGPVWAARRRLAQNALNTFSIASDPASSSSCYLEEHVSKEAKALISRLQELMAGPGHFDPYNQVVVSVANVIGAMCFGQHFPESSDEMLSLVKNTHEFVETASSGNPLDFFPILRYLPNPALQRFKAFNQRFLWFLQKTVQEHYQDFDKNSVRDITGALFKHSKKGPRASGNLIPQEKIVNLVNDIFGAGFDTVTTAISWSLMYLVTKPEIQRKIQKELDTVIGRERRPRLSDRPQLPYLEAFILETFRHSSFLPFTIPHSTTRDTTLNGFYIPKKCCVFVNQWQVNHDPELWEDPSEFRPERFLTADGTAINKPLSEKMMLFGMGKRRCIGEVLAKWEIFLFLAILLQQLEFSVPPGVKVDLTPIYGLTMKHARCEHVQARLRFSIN

Cytochrome P450 2C19 = Cytochrome P450 2C19 (Homo sapiens, UniProt P33261); experiment: Inhibition of CYP2C19 (unknown origin) at 25 to 50 uM; type: ADME
Hexokinase-4 [7] = target: T1, Hexokinase-4; experiment: Induction of human hepatic glucokinase activity at 5 mM glucose concentration; in short: as §1
[8] = Metabolic stability in human liver microsomes assessed as compound remaining after 60 mins; type: ADME, Microsome; conditions: read-out: Stability; in short: as §3
Mus musculus [9] = experiment: Increase in oral glucose tolerance in C57BL/J mouse assessed as reduction in glucose area under curve at 50 mg/kg by OGTT; type: functional; parameters: scale not given: the % may be the effect or the level left
In short: (§5)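 C57BL/J6 mice given oral dosing followed by an oral glucose tolerance test. Plasma glucose was tracked over time and glucose AUC reduction calculated. Several doses were tested, including 50 and 150 mg/kg. Hypoglycemia risk was judged from the glucose profiles.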

Cytochrome P450 2D6 = Cytochrome P450 2D6 (Homo sapiens, UniProt P10635); experiment: Inhibition of CYP2D6 (unknown origin) at 25 to 50 uM; type: ADME
[10] = Bioavailability in mouse; type: ADME, organism-based; conditions: in vivo; in short: as §2
[11] = Metabolic stability in dog liver microsomes assessed as compound remaining after 60 mins; type: ADME, Canis lupus familiaris, Microsome; conditions: read-out: Stability; in short: as §3
Mus musculus [12] = species on record: Mus musculus; experiment: Toxicity in ob/ob mouse assessed as effect on body weight; type: organism-based; conditions: in vivo; in short: as §4
Cytochrome P450 3A4 = Cytochrome P450 3A4 (Homo sapiens, UniProt P08684); experiment: Inhibition of CYP3A4 (unknown origin) at 25 to 50 uM; type: ADME
Mus musculus [13] = experiment: Toxicity in C57BL/J mouse assessed as hypoglycemic risk at 150 mg/kg; type: organism-based; parameters: dose 150 mg/kg; conditions: in vivo; in short: as §5
[14] = Volume of distribution in dog; type: ADME, organism-based, Canis lupus familiaris; conditions: in vivo; in short: as §2
[15] = Elimination half life in dog; type: ADME, organism-based, Canis lupus familiaris; conditions: in vivo, read-out: beta t1/2 (converted); in short: as §2
[16] = Clearance in mouse; type: ADME, organism-based; conditions: in vivo; in short: as §2
[17] = Volume of distribution in mouse; type: ADME, organism-based; conditions: in vivo; in short: as §2
Mus musculus [18] = experiment: Increase in oral glucose tolerance in C57BL/J mouse assessed as reduction in glucose area under curve at 300 mg/kg by OGTT; type: functional; parameters: scale not given: the % may be the effect or the level left

Chain of Cytochrome P450 2C19 (P33261 whole entry): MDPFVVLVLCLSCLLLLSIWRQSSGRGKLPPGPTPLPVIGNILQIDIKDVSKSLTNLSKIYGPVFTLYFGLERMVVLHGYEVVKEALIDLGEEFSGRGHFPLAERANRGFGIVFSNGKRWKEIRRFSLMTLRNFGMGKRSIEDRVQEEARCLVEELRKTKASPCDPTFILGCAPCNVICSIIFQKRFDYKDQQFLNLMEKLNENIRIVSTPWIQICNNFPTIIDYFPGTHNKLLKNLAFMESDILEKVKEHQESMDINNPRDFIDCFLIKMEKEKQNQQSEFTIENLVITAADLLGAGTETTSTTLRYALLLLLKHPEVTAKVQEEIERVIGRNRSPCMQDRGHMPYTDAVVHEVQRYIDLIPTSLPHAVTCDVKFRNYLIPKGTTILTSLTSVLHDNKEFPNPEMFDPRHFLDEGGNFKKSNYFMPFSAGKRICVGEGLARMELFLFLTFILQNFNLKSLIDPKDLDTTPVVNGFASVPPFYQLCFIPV
Chain of Cytochrome P450 3A4 (P08684 whole entry): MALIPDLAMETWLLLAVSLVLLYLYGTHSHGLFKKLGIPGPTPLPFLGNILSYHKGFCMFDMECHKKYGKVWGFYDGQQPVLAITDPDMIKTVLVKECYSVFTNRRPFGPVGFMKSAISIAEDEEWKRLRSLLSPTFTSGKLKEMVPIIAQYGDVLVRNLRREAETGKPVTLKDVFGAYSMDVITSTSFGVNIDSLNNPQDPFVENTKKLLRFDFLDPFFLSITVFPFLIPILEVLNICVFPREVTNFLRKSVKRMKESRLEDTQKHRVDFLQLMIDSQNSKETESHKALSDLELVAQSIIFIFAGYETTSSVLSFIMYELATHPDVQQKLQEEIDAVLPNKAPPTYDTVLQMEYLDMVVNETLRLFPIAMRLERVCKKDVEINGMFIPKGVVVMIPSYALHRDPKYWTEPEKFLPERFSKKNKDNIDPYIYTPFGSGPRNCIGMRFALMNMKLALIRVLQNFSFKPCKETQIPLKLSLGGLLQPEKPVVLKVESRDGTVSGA
Chain of Cytochrome P450 2C9 (P11712 whole entry): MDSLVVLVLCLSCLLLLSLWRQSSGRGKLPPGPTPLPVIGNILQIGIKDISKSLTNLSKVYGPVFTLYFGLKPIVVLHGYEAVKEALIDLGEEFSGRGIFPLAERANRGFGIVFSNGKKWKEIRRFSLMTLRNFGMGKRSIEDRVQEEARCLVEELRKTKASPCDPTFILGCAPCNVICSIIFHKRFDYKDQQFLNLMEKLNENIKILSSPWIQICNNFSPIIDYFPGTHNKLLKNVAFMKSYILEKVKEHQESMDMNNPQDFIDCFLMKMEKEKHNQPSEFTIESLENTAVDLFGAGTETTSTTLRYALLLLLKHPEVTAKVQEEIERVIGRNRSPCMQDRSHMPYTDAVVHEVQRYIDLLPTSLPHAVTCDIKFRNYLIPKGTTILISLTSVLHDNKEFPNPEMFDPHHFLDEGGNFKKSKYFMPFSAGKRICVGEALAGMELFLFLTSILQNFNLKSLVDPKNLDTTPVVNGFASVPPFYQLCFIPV
Chain of Cytochrome P450 2D6 (P10635 whole entry): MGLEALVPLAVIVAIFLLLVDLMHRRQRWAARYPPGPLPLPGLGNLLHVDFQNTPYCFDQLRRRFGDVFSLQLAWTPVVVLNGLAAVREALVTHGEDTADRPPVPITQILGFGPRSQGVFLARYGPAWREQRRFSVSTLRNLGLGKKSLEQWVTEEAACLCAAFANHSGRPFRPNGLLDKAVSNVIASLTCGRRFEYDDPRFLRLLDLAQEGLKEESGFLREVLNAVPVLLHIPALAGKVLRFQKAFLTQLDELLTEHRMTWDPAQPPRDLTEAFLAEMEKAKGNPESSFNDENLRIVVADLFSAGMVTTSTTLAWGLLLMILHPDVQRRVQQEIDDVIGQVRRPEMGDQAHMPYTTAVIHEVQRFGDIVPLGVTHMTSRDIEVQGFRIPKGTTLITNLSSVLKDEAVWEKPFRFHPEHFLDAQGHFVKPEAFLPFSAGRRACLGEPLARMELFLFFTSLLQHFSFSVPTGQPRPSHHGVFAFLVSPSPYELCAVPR

## COC[C@H](C)Oc1cc(CCc2ccc(F)cc2F)cc(C(=O)Nc2ccn(C)n2)c1
Hexokinase-4 [1]
  EC50: 184 nM

## COC[C@H](C)Oc1cc(/C=C/c2ccc(F)cc2F)cc(C(=O)Nc2ccn(C)n2)c1
Hexokinase-4 [1]
  EC50: 109 nM

## COC[C@H](C)Oc1cc(/C=C/c2ccc([N+](=O)[O-])cc2)cc(C(=O)Nc2ccn(C)n2)c1
Hexokinase-4 [1]
  EC50: 852 nM

## COC[C@H](C)Oc1cc(CCc2ccc(F)cc2)cc(C(=O)Nc2ccn(C)n2)c1
Hexokinase-4 [1]
  EC50: 216 nM

## COC[C@H](C)Oc1cc(CCc2c(F)cccc2F)cc(C(=O)Nc2ccc(C(=O)O)cn2)c1
[2]
  half-life: 2.6 h
[3]
  bioavailability: 85%
[4]
  remaining at 1 h: > 60%
Cytochrome P450 2C9
  inhibition (INH): Not Active
[5]
  clearance: 7.17 mL/min/kg
Mus musculus [6]
  Activity: Non-toxic
Cytochrome P450 1A2
  inhibition (INH): Not Active
Cytochrome P450 2C19
  inhibition (INH): Not Active
Hexokinase-4 [7]
  EC50: 85 nM
[8]
  remaining at 1 h: > 60%
Hexokinase-4 [1]
  EC50: 70 nM
Mus musculus [9]
  Activity: 29.6%
Cytochrome P450 2D6
  inhibition (INH): Not Active
[10]
  bioavailability: 66%
[11]
  remaining at 1 h: > 60%
Mus musculus [12]
  Activity: Non-toxic
Cytochrome P450 3A4
  inhibition (INH): Not Active
Mus musculus [13]
  Activity: Toxic
[14]
  Vd: 0.49 L/kg
[15]
  half-life: 2.6 h
[16]
  clearance: 2.5 mL/min/kg
[17]
  Vd: 0.33 L/kg

## COC[C@H](C)Oc1cc(/C=C/c2ccc(F)cc2)cc(C(=O)Nc2ccn(C)n2)c1
Hexokinase-4 [1]
  EC50: 119 nM

## COC[C@H](C)Oc1cc(/C=C/c2cccc(C)n2)cc(C(=O)Nc2ccn(C)n2)c1
Hexokinase-4 [1]
  EC50: 132 nM

## COC[C@H](C)Oc1cc(/C=C/c2c(F)cccc2F)cc(C(=O)Nc2ccn(C)n2)c1
Hexokinase-4 [1]
  EC50: 161 nM

## COC[C@H](C)Oc1cc(/C=C/c2cc(F)cc(F)c2F)cc(C(=O)Nc2ccn(C)n2)c1
Hexokinase-4 [1]
  EC50: 848 nM

## CN(C)C(=N)NC(=N)N [METFORMIN]
Mus musculus [18]
  Activity: 29.9%

## COC[C@H](C)Oc1cc(/C=C/c2ccccc2F)cc(C(=O)Nc2ccn(C)n2)c1
Hexokinase-4 [1]
  EC50: 80 nM

## COC[C@H](C)Oc1cc(CCc2cc(F)cc(F)c2F)cc(C(=O)Nc2ccn(C)n2)c1
Hexokinase-4 [1]
  EC50: 855 nM

## COC[C@H](C)Oc1cc(/C=C/c2cc(F)ccc2F)cc(C(=O)Nc2ccn(C)n2)c1
Hexokinase-4 [1]
  EC50: 200 nM

## COC[C@H](C)Oc1cc(/C=C/c2ccccc2[N+](=O)[O-])cc(C(=O)Nc2ccn(C)n2)c1
Hexokinase-4 [1]
  EC50: 283 nM

## COC[C@H](C)Oc1cc(/C=C/c2ccc([N+](=O)[O-])cc2)cc(C(=O)Nc2ccc(C(=O)O)cn2)c1
Hexokinase-4 [1]
  EC50: 284 nM

## COC[C@H](C)Oc1cc(/C=C/c2ccccc2OC)cc(C(=O)Nc2ccn(C)n2)c1
Hexokinase-4 [1]
  EC50: 115 nM

## COC[C@H](C)Oc1cc(CCc2c(F)cccc2F)cc(C(=O)Nc2ccn(C)n2)c1
Hexokinase-4 [1]
  EC50: 131 nM

## COC[C@H](C)Oc1cc(/C=C/c2cc(F)cc(F)c2F)cc(C(=O)Nc2ccc(C(=O)O)cn2)c1
Hexokinase-4 [1]
  EC50: 778 nM

## COC[C@H](C)Oc1cc(Oc2cc(F)cc(F)c2)cc(C(=O)Nc2ccc(C(=O)O)cn2)c1
[3]
  bioavailability: 100%
